In brackets after ≈: the same amount, converted by molar mass.
Key:
[1] = biological target: Peroxisome proliferator-activated receptor (Homo sapiens) (UniProt P37231+Q07869+Q03181); test: Activation of PPAR in human HepG2 cells at 10 ug/ml after 24 hrs by luciferase reporter gene assay relative to rosiglitazone; type: cell-based
Procedure, shortened: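 HepG2 cells in low-glucose DMEM with 100 U mL-1 streptomycin/penicillin, plated at 1.5 × 10⁴ per well a day before transfection. At 70% confluence they were co-transfected with pPPRE-Luc (firefly) and phRL-TK (renilla). After 24 h the medium was replaced with sample-containing medium, with rosiglitazone as positive control. Dual firefly/renilla luciferase was read after a further 24 h; untransfected cells served as blank.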

Rattus norvegicus = species: Rattus norvegicus; test: Inhibition of rat intestine alpha-glucosidase using maltose as substrate after 10 mins by spectrometric analysis relative to acarbose; parameters: concentration or dose not given beside the values
Procedure, shortened: (§1)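 Enzyme and sample were preincubated at 37 °C for 10 min. Then 0.1 mol L-1 maltose was added and incubated 10 min at room temperature. The reaction was stopped and OD read at 490 nm. Blank (no enzyme, no sample) and negative (no sample) controls were run alongside.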

[2] = Inhibition of rat intestine alpha-glucosidase using maltose as substrate after 10 mins by spectrometric analysis; procedure, shortened: as §1
[3] = biological target: T1, Peroxisome proliferator-activated receptor (Homo sapiens, UniProt P37231+Q07869+Q03181); test: Activation of PPAR in human HepG2 cells after 24 hrs by luciferase reporter gene assay; type: cell-based
T1 sequence (P37231 whole entry): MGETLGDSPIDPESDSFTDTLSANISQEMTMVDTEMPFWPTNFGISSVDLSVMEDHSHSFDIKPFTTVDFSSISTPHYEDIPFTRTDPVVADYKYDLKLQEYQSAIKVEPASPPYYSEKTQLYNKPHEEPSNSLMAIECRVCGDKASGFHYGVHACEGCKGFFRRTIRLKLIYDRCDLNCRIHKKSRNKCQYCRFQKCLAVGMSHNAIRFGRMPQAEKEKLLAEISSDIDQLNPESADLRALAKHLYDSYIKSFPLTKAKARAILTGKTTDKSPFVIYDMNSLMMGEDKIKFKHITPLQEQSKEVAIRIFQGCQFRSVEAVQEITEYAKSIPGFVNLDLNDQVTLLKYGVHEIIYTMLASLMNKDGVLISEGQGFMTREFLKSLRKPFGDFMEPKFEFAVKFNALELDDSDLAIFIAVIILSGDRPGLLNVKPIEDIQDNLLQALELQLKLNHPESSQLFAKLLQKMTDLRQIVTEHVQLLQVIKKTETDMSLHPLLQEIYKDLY
T1 sequence (Q07869 whole entry): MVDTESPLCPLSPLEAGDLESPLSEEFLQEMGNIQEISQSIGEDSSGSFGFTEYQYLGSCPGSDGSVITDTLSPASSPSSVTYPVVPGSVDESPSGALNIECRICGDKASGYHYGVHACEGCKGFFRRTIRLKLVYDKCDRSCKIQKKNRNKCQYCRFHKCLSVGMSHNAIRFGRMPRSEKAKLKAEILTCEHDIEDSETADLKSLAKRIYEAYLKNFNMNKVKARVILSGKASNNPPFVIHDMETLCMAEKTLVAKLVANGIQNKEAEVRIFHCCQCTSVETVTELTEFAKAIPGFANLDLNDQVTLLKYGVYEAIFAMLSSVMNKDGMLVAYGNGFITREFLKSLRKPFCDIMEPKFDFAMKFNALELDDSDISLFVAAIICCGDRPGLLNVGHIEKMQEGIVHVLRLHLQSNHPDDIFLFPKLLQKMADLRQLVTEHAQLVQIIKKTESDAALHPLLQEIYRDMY
T1 sequence (Q03181 whole entry): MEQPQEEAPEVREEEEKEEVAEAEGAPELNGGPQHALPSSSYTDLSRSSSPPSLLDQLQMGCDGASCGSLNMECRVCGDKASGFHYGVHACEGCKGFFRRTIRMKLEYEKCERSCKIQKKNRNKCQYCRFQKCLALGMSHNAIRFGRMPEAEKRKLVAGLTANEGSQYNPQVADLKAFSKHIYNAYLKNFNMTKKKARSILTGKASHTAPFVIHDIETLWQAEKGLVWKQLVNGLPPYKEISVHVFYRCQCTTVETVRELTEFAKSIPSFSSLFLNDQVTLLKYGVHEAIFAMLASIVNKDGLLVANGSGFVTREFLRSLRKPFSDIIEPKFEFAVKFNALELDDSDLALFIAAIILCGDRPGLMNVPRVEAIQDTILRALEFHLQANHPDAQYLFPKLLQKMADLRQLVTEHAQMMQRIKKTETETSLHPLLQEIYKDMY

Row | SMILES | Activity [1] [%] | inhibition (Rattus norvegicus) [%] | IC50 [2] [µg/mL] | EC50 [3] [µg/mL]
1 | COc1ccc2cc(CCC(=O)CC(Nc3ccc(S(N)(=O)=O)cc3)c3ccccc3)ccc2c1 (stereo not given) | 61 | 41.7 | – | –
2 | CCCCOc1ccc(C(CC(=O)CCc2ccc3cc(OC)ccc3c2)Nc2ccc(S(=O)(=O)Nc3cc(C)on3)cc2)cc1 (stereo not given) | 83.3 | 14.3 | – | –
3 | COc1ccc2cc(CCC(=O)CC(Nc3ccc(S(N)(=O)=O)cc3)c3ccc(Cl)cc3)ccc2c1 (stereo not given) | 71.9 | 66.3 | 4.07 (≈ 7.78 µM) | 6.74 (≈ 12.9 µM)
4 | COc1ccc2cc(CCC(=O)CC(Nc3ccc(S(=O)(=O)Nc4cc(C)on4)cc3)c3cccc([N+](=O)[O-])c3)ccc2c1 (stereo not given) | 81.8 | 41.6 | – | –
5 | COc1ccc2cc(CCC(=O)CC(Nc3ccc(S(=O)(=O)Nc4cc(C)on4)cc3)c3ccc(C)cc3)ccc2c1 (stereo not given) | 58.5 | 15.8 | – | –
6 | COc1ccc2cc(CCC(=O)CC(Nc3ccc(S(=O)(=O)Nc4cc(C)on4)cc3)c3cccc(Cl)c3)ccc2c1 (stereo not given) | 19.6 | 47.1 | – | –
7 | COc1ccc2cc(CCC(=O)CC(Nc3ccc(S(=O)(=O)Nc4cc(C)on4)cc3)c3ccccc3)ccc2c1 (stereo not given) | 17.8 | 14.9 | – | –
8 | COc1ccc2cc(CCC(=O)CC(Nc3ccc(S(=O)(=O)Nc4cc(C)on4)cc3)c3cccc(C)c3)ccc2c1 (stereo not given) | 68.4 | 70.5 | 3.24 (≈ 5.55 µM) | –
9 | COc1ccc2cc(CCC(=O)CC(Nc3ccc(S(N)(=O)=O)cc3)c3ccc4cc(OC)ccc4c3)ccc2c1 (stereo not given) | 19.1 | 6.39 | – | –
10 | COc1ccc2cc(CCC(=O)CC(Nc3ccc(S(=O)(=O)Nc4cc(C)on4)cc3)c3ccc(Cl)cc3Cl)ccc2c1 (stereo not given) | 64.5 | 20.3 | – | –
11 | COc1cccc(C(CC(=O)CCc2ccc3cc(OC)ccc3c2)Nc2ccc(S(N)(=O)=O)cc2)c1 (stereo not given) | 60.3 | 15.7 | – | –
12 | COc1ccc2cc(CCC(=O)CC(Nc3ccc(S(=O)(=O)Nc4cc(C)on4)cc3)c3ccc(Cl)c(Cl)c3)ccc2c1 (stereo not given) | 22.4 | 53.7 | – | –
13 | COc1ccc2cc(CCC(=O)CC(Nc3ccc(S(N)(=O)=O)cc3)c3ccc(O)cc3)ccc2c1 (stereo not given) | 73.4 | 52.8 | 4.14 (≈ 8.2 µM) | 5.56 (≈ 11 µM)
14 | COc1ccc2cc(CCC(=O)CC(Nc3ccc(S(=O)(=O)Nc4cc(C)on4)cc3)c3cccc(F)c3)ccc2c1 (stereo not given) | 36.7 | 24.7 | – | –
15 | COc1ccc2cc(CCC(=O)CC(Nc3ccc(S(=O)(=O)Nc4cc(C)on4)cc3)c3ccc(O)cc3)ccc2c1 (stereo not given) | 13.8 | 7.07 | – | –
16 | COc1ccc2cc(CCC(=O)CC(Nc3ccc(S(N)(=O)=O)cc3)c3ccc(Br)cc3)ccc2c1 (stereo not given) | 67.3 | 79.7 | 2.92 (≈ 5.15 µM) | 8.21 (≈ 14.5 µM)
17 | COc1ccc2cc(CCC(=O)CC(Nc3ccc(S(N)(=O)=O)cc3)c3ccc([N+](=O)[O-])cc3)ccc2c1 (stereo not given) | 46.8 | 31.6 | – | –
18 | COc1ccc2cc(CCC(=O)CC(Nc3ccc(S(N)(=O)=O)cc3)c3cccc(C)c3)ccc2c1 (stereo not given) | 57.3 | 14.1 | – | –
19 | COc1ccc2cc(CCC(=O)CC(Nc3ccc(S(=O)(=O)Nc4cc(C)on4)cc3)c3ccc(Cl)cc3)ccc2c1 (stereo not given) | 3.92 | 44.2 | – | –
20 | COc1ccc2cc(CCC(=O)CC(Nc3ccc(S(N)(=O)=O)cc3)c3cccc([N+](=O)[O-])c3)ccc2c1 (stereo not given) | 14.8 | 32.7 | – | –
21 | COc1ccc2cc(CCC(=O)CC(Nc3cc(C)on3)c3ccc(Cl)cc3Cl)ccc2c1 (stereo not given) | 11.5 | 13 | – | –
22 | COc1ccc2cc(CCC(=O)CC(Nc3ccc(S(N)(=O)=O)cc3)c3ccc4c(c3)OCO4)ccc2c1 (stereo not given) | 9.87 | -4.32 | – | –
23 | COc1ccc2cc(CCC(=O)CC(Nc3ccc(S(N)(=O)=O)cc3)c3cccc(Cl)c3)ccc2c1 (stereo not given) | 58.7 | 40.8 | – | –
24 | COc1ccc2cc(CCC(=O)CC(Nc3ccc(S(N)(=O)=O)cc3)c3ccco3)ccc2c1 (stereo not given) | 6.64 | 46.8 | – | –
25 | COc1ccc2cc(CCC(=O)CC(Nc3ccc(S(=O)(=O)Nc4cc(C)on4)cc3)c3ccc4c(c3)OCO4)ccc2c1 (stereo not given) | 43 | 19.2 | – | –
26 | COc1ccc2cc(CCC(=O)CC(Nc3ccc(S(N)(=O)=O)cc3)c3ccc(Cl)c(Cl)c3)ccc2c1 (stereo not given) | 45.8 | 34.8 | – | –
27 | CCCCOc1ccc(C(CC(=O)CCc2ccc3cc(OC)ccc3c2)Nc2ccc(S(N)(=O)=O)cc2)cc1 (stereo not given) | 18 | -4.69 | – | –
28 | COc1cccc(C(CC(=O)CCc2ccc3cc(OC)ccc3c2)Nc2ccc(S(=O)(=O)Nc3cc(C)on3)cc2)c1 (stereo not given) | 78.2 | 12.7 | – | –

Next, values leading:

Row | Activity [1] [%] | inhibition (Rattus norvegicus) [%] | IC50 [2] [µg/mL] | EC50 [3] [µg/mL] | SMILES
29 | 5.83 | 7.36 | – | – | COc1ccc2cc(CCC(=O)CC(Nc3cc(C)on3)c3ccccc3)ccc2c1 (stereo not given)
30 | 9.11 | 24.4 | – | – | COc1ccc2cc(CCC(=O)CC(Nc3cc(C)on3)c3cccc([N+](=O)[O-])c3)ccc2c1 (stereo not given)
31 | 4.86 | 26.3 | – | – | COc1ccc2cc(CCC(=O)CC(Nc3cc(C)on3)c3cccc(Cl)c3)ccc2c1 (stereo not given)
32 | 12.6 | 0.35 | – | – | COc1ccc2cc(CCC(=O)CC(Nc3cc(C)on3)c3ccc4c(c3)OCO4)ccc2c1 (stereo not given)
33 | 4.18 | 24.6 | – | – | COc1ccc2cc(CCC(=O)CC(Nc3cc(C)on3)c3ccc([N+](=O)[O-])cc3)ccc2c1 (stereo not given)
34 | 6.32 | 26.3 | – | – | COc1ccc2cc(CCC(=O)CC(Nc3cc(C)on3)c3ccc(Cl)cc3)ccc2c1 (stereo not given)
35 | 5.37 | 22.3 | – | – | COc1ccc2cc(CCC(=O)CC(Nc3cc(C)on3)c3ccc(Cl)c(Cl)c3)ccc2c1 (stereo not given)
36 | 5.3 | 21.4 | – | – | COc1ccc2cc(CCC(=O)CC(Nc3cc(C)on3)c3ccc(O)cc3)ccc2c1 (stereo not given)
37 | 30.1 | 13.3 | – | – | COc1ccc2cc(CCC(=O)CC(Nc3cc(C)on3)c3cccc(F)c3)ccc2c1 (stereo not given)
38 | 11.5 | 7.23 | – | – | COc1ccc2cc(CCC(=O)CC(Nc3cc(C)on3)c3ccc(C)cc3)ccc2c1 (stereo not given)
39 | 41.6 | 15.8 | – | – | COc1cccc(C(CC(=O)CCc2ccc3cc(OC)ccc3c2)Nc2cc(C)on2)c1 (stereo not given)
40 | 3.13 | 10.8 | – | – | COc1ccc(C(CC(=O)CCc2ccc3cc(OC)ccc3c2)Nc2cc(C)on2)cc1 (stereo not given)
41 | 6.33 | 11 | – | – | CCCCOc1ccc(C(CC(=O)CCc2ccc3cc(OC)ccc3c2)Nc2cc(C)on2)cc1 (stereo not given)
42 | 12.7 | 10.2 | – | – | COc1ccc2cc(CCC(=O)CC(Nc3cc(C)on3)c3cccc(C)c3)ccc2c1 (stereo not given)
43 | 48.4 | 50.8 | – | – | COc1ccc(C(CC(=O)CCc2ccc3cc(OC)ccc3c2)Nc2ccc(S(=O)(=O)Nc3cc(C)on3)cc2)cc1 (stereo not given)
44 | 2.87 | 1.42 | – | – | COc1ccc2cc(CCC(=O)CC(Nc3cc(C)on3)c3ccc(Br)cc3)ccc2c1 (stereo not given)
